Columns and labels:
Enterococcus faecalis [1] = assay: Antimicrobial activity against Enterococcus faecalis ATCC 29212 at 300 ug/disk incubated for 20 +/- 4 hrs by agar disk diffusion method; type: functional; conditions: read-out: DIZ
Enterococcus faecium [2] = assay: Antimicrobial activity against Enterococcus faecium AUS0004 at 300 ug/disk incubated for 20 +/- 4 hrs by agar disk diffusion method; type: functional; conditions: read-out: DIZ
Enterococcus faecalis [3] = assay: Antimicrobial activity against Enterococcus faecalis ATCC 29212 at 15 ug/disk incubated for 20 +/- 4 hrs by agar disk diffusion method; type: functional; conditions: read-out: DIZ
Enterococcus faecium [4] = assay: Antimicrobial activity against Enterococcus faecium AUS0004 at 15 ug/disk incubated for 20 +/- 4 hrs by agar disk diffusion method; type: functional; conditions: read-out: DIZ
Listeria monocytogenes [5] = assay: Antimicrobial activity against Listeria monocytogenes clinical isolate at 5 ug/disk incubated for 20 +/- 4 hrs by agar disk diffusion method; type: functional; conditions: read-out: DIZ
Enterococcus faecalis [6] = assay: Antimicrobial activity against Enterococcus faecalis ATCC 29212 at 30 ug/disk incubated for 20 +/- 4 hrs by agar disk diffusion method; type: functional, organism-based
Enterococcus faecium [7] = assay: Antimicrobial activity against Enterococcus faecium AUS0004 at 30 ug/disk incubated for 20 +/- 4 hrs by agar disk diffusion method; type: functional, organism-based
Listeria monocytogenes [8] = assay: Antimicrobial activity against Listeria monocytogenes clinical isolate at 200 ug/disk incubated for 20 +/- 4 hrs by agar disk diffusion method; type: functional; conditions: read-out: DIZ
Enterococcus faecium [9] = assay: Antimicrobial activity against Enterococcus faecium AUS0004 at 2 ug/disk incubated for 20 +/- 4 hrs by agar disk diffusion method; type: functional; conditions: read-out: DIZ
Listeria monocytogenes [10] = assay: Antimicrobial activity against Listeria monocytogenes clinical isolate at 30 ug/disk incubated for 20 +/- 4 hrs by agar disk diffusion method; type: functional; conditions: read-out: DIZ
Enterococcus faecalis [11] = assay: Antimicrobial activity against Enterococcus faecalis ATCC 29212 at 5 ug/disk incubated for 20 +/- 4 hrs by agar disk diffusion method; type: functional; conditions: read-out: DIZ
Enterococcus faecium [12] = assay: Antimicrobial activity against Enterococcus faecium AUS0004 at 5 ug/disk incubated for 20 +/- 4 hrs by agar disk diffusion method; type: functional; conditions: read-out: DIZ
Kocuria rhizophila = assay: Antimicrobial activity against Kocuria rhizophila clinical isolate at 50 ug/disk incubated for 20 +/- 4 hrs by agar disk diffusion method; type: functional; conditions: read-out: DIZ
How it was run: (§1)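 Agar disk diffusion on Mueller-Hinton agar swab-seeded from a 0.5 McFarland inoculum (about 10^8 CFU/ml). Cellulose discs got 50 μg compound (10 μl of 5 g/L in DMSO); a 10 μL DMSO disc was the control. Incubated aerobically at 35 ± 2 °C for 20 ± 4 h, then growth-inhibition diameters measured.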

Staphylococcus aureus = assay: Antimicrobial activity against Staphylococcus aureus ATCC 29213 at 50 ug/disk incubated for 20 +/- 4 hrs by agar disk diffusion method; type: functional; conditions: read-out: DIZ; how it was run: as §1
Streptococcus pyogenes = assay: Antimicrobial activity against Streptococcus pyogenes clinical isolate at 50 ug/disk incubated for 20 +/- 4 hrs by agar disk diffusion method; type: functional; conditions: read-out: DIZ
How it was run: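 Plates of MH + 5% horse blood were swabbed with a 0.5 McFarland inoculum and received discs with 50 μg compound (from 5 g/L in DMSO) plus a 10 μL DMSO control disc. Incubation at 35 ± 2 °C aerobically with 5% CO2 for 20 ± 4 h, then zone diameters measured.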

Bacillus subtilis = assay: Antimicrobial activity against Bacillus subtilis clinical isolate at 50 ug/disk incubated for 20 +/- 4 hrs by agar disk diffusion method; type: functional; conditions: read-out: DIZ; how it was run: as §1
Clostridium perfringens = assay: Antimicrobial activity against Clostridium perfringens clinical isolate at 50 ug/disk incubated for 20 +/- 4 hrs by agar disk diffusion method; type: functional; conditions: read-out: DIZ
How it was run: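 Agar disk diffusion on MH agar with 5% horse blood (MHF), surface-seeded by swab from a 0.5 McFarland inoculum (about 10^8 CFU/ml). Cellulose discs received 10 μl of a 5 g/L DMSO solution (50 μg). A DMSO-only disc served as control. Anaerobic incubation at 35 ± 2 °C for 20 ± 4 h; growth-inhibition diameter measured in mm.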

Enterococcus faecalis [13] = assay: Antimicrobial activity against Enterococcus faecalis ATCC 29212 at 50 ug/disk incubated for 20 +/- 4 hrs by agar disk diffusion method; type: functional; conditions: read-out: DIZ; how it was run: as §1
Enterococcus faecium [14] = assay: Antimicrobial activity against Enterococcus faecium AUS0004 at 50 ug/disk incubated for 20 +/- 4 hrs by agar disk diffusion method; type: functional; conditions: read-out: DIZ; how it was run: as §1
Enterococcus faecium [15] = assay: Antimicrobial activity against Enterococcus faecium HM1070 at 50 ug/disk incubated for 20 +/- 4 hrs by agar disk diffusion method; type: functional; conditions: read-out: DIZ; how it was run: as §1
Listeria monocytogenes [16] = assay: Antimicrobial activity against Listeria monocytogenes clinical isolate at 50 ug/disk incubated for 20 +/- 4 hrs by agar disk diffusion method; type: functional; conditions: read-out: DIZ
How it was run: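 Disk diffusion on MH agar with 5% horse blood, seeded by swab from a 0.5 McFarland suspension. Discs held 50 μg compound from a 5 g/L DMSO solution, with a DMSO-only control disc. Aerobic incubation at 35 ± 2 °C for 20 ± 4 h; inhibition zone diameter read.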

Acinetobacter baumannii = assay: Antimicrobial activity against Acinetobacter baumannii clinical isolate at 50 ug/disk incubated for 20 +/- 4 hrs by agar disk diffusion method; type: functional; conditions: read-out: DIZ; how it was run: as §1
Bacteroides fragilis = assay: Antimicrobial activity against Bacteroides fragilis ATCC 25285 at 50 ug/disk incubated for 20 +/- 4 hrs by agar disk diffusion method; type: functional; conditions: read-out: DIZ
How it was run: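 Anaerobic disk diffusion: MH agar + 5% horse blood seeded from a 0.5 McFarland swab, with discs of 50 μg compound (10 μl of 5 g/L DMSO solution) and a DMSO control disc. Kept at 35 ± 2 °C under anaerobic conditions for 20 ± 4 h; inhibition diameters recorded.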

Enterobacter cloacae = assay: Antimicrobial activity against Enterobacter cloacae clinical isolate at 50 ug/disk incubated for 20 +/- 4 hrs by agar disk diffusion method; type: functional; conditions: read-out: DIZ; how it was run: as §1
Escherichia coli [17] = assay: Antimicrobial activity against Escherichia coli clinical isolate at 50 ug/disk incubated for 20 +/- 4 hrs by agar disk diffusion method; type: functional; conditions: read-out: DIZ; how it was run: as §1
Escherichia coli [18] = assay: Antimicrobial activity against Escherichia coli ATCC 25922 at 50 ug/disk incubated for 20 +/- 4 hrs by agar disk diffusion method; type: functional; conditions: read-out: DIZ; how it was run: as §1
Klebsiella pneumoniae = assay: Antimicrobial activity against Klebsiella pneumoniae clinical isolate at 50 ug/disk incubated for 20 +/- 4 hrs by agar disk diffusion method; type: functional; conditions: read-out: DIZ; how it was run: as §1
Pseudomonas aeruginosa = assay: Antimicrobial activity against Pseudomonas aeruginosa clinical isolate at 50 ug/disk incubated for 20 +/- 4 hrs by agar disk diffusion method; type: functional; conditions: read-out: DIZ; how it was run: as §1
Enterococcus faecium [19] = assay: Antimicrobial activity against Enterococcus faecium AUS0004 at 10 ug/disk incubated for 20 +/- 4 hrs by agar disk diffusion method; type: functional; conditions: read-out: DIZ

Compound CN[C@@H]1[C@H](O[C@H]2[C@H](O[C@H]3[C@H](O)[C@@H](O)[C@H](N=C(N)N)[C@@H](O)[C@@H]3N=C(N)N)O[C@@H](C)[C@]2(O)C=O)O[C@@H](CO)[C@H](O)[C@H]1O [STREPTOMYCIN] has a zone of inhibition at 300 µg/disc (Enterococcus faecalis [1]) of 16 mm and a zone of inhibition at 300 µg/disc (Enterococcus faecium [2]) of 22 mm.

CC[C@H]1OC(=O)[C@H](C)[C@@H](O[C@H]2C[C@@](C)(OC)[C@@H](O)[C@H](C)O2)[C@H](C)[C@@H](O[C@@H]2O[C@H](C)C[C@H](N(C)C)[C@H]2O)[C@](C)(O)C[C@@H](C)C(=O)[C@H](C)[C@@H](O)[C@]1(C)O [ERYTHROMYCIN] was tested, and the zone of inhibition at 15 µg/disc (Enterococcus faecalis [3]) was 20 mm and the zone of inhibition at 15 µg/disc (Enterococcus faecium [4]) was 6 mm.

Compound CC1COc2c(N3CCN(C)CC3)c(F)cc3c(=O)c(C(=O)O)cn1c23 (centres undefined) [OFLOXACIN] has a zone of inhibition at 5 µg/disc (Listeria monocytogenes [5]) of 21 mm.

Work on GENTAMICIN yielded an inhibition zone (IZ) (Enterococcus faecalis [6]) of 14 mm and an inhibition zone (IZ) (Enterococcus faecium [7]) of 17 mm.

C[C@@H]1O[C@@H]1P(=O)(O)O [FOSFOMYCIN] showed a zone of inhibition at 200 µg/disc (Listeria monocytogenes [8]) of 6 mm.

With CC1(C)S[C@@H]2[C@H](NC(=O)[C@H](N)c3ccccc3)C(=O)N2[C@H]1C(=O)O [AMPICILLIN] the zone of inhibition at 2 µg/disc (Enterococcus faecium [9]) was 6 mm.

CO[C@@]1(NC(=O)[C@H](C(=O)O)c2ccc(O)cc2)C(=O)N2C(C(=O)O)=C(CSc3nnnn3C)CO[C@@H]21 gave a zone of inhibition at 30 µg/disc (Listeria monocytogenes [10]) of 15 mm.

Work on CO[C@H]1/C=C/O[C@@]2(C)Oc3c(C)c(O)c4c(O)c(c(/C=N/N5CCN(C)CC5)c(O)c4c3C2=O)NC(=O)/C(C)=C\C=C\[C@H](C)[C@H](O)[C@@H](C)[C@@H](O)[C@@H](C)[C@H](OC(C)=O)[C@@H]1C [RIFAMPIN] yielded a zone of inhibition at 5 µg/disc (Enterococcus faecalis [11]) of 21 mm and a zone of inhibition at 5 µg/disc (Enterococcus faecium [12]) of 9 mm.

With O=C(Nc1nnc(-c2ccc(C(F)(F)F)cc2)o1)c1ccc(Cl)cc1 the zone of inhibition at 50 µg/disc (Kocuria rhizophila) was 14 mm, the zone of inhibition at 50 µg/disc (Staphylococcus aureus) was 9 mm and the zone of inhibition at 50 µg/disc (Streptococcus pyogenes) was 6 mm. The zone of inhibition at 50 µg/disc (Bacillus subtilis) was 13 mm, the zone of inhibition at 50 µg/disc (Clostridium perfringens) was 6 mm and the zone of inhibition at 50 µg/disc (Enterococcus faecalis [13]) was 10 mm. It also gave a zone of inhibition at 50 µg/disc (Enterococcus faecium [14]) of 9 mm, a zone of inhibition at 50 µg/disc (Enterococcus faecium [15]) of 11 mm and a zone of inhibition at 50 µg/disc (Listeria monocytogenes [16]) of 16 mm. The zone of inhibition at 50 µg/disc (Acinetobacter baumannii) was 6 mm, the zone of inhibition at 50 µg/disc (Bacteroides fragilis) was 9 mm and the zone of inhibition at 50 µg/disc (Enterobacter cloacae) was 6 mm. For the same compound, the zone of inhibition at 50 µg/disc (Escherichia coli [17]) was 6 mm, the zone of inhibition at 50 µg/disc (Escherichia coli [18]) was 6 mm and the zone of inhibition at 50 µg/disc (Klebsiella pneumoniae) was 6 mm. For the same compound, the zone of inhibition at 50 µg/disc (Pseudomonas aeruginosa) was 6 mm.

In the case of C[C@@H](O)[C@H]1C(=O)N2C(C(=O)O)=C(SCCNC=N)C[C@H]12 [IMIPENEM ANHYDROUS], the zone of inhibition at 10 µg/disc (Enterococcus faecium [19]) is reported as 6 mm.

— ChEMBL document CHEMBL4364345, “Synthesis and evaluation of 1,3,4-oxadiazole derivatives for development as broad-spectrum antibiotics” (Bioorg Med Chem, 2019)
